Source: the RNAGym collection of RNA variant scans (doi:10.1126/science.aae0568)
This sample holds only a part of the variants without activity.

B1: tRNA (parent)
chain: GUUCCGUUGGCGUAAUGGUAACGCGUCUCCCUCCUAAGGAGAAGACUGCGGGUUCGAGUCCCGUACGGAACG

Variants of: B1
Assay: yeast fitness relative to wild type (ratio to wild type); higher = fitter; tRNA-Arg(CCU), competitive growth, 37 C, YPD
Method in brief: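 For this measurement, the tRNA-Arg(CCU) gene was varied by chemical synthesis at a 3% per-site mutation rate across 69 sites, and each variant was placed at the native genomic locus in Saccharomyces cerevisiae. The pooled strains went through a 24-hour competition in YPD at 37°C in six parallel replicates, with amplicons from start and end populations read by 100-nucleotide paired-end sequencing. Darwinian fitness relative to wild type followed from the change in each genotype's frequency. Genotypes needed ≥ 100 starting reads, and estimates < 0.5 were set to 0.5.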

Question: Which yeast fitness does the source give for GUUCCGUUGGCGUAAUGAUAACGCGUCUGCCUCCUAGGGAGAAGACUGCGGGUUCGAGUCCCGUACGGAACG [G18A C29G A37G] here?
Answer: 0.598

Question: With GUUCCGUUGGCGUAAUGAUAACGCGUUUCCCUCGUAAGGAGAAGACUCUGGGUUCGAGUCCCGUACGGAACG [G18A C27U C34G G48C C49U] as the variant, how does the yeast fitness read?
Answer: ≤ 0.5

Question: For GUUCCGUUGGCGUAAUGAUAACGCGUCUGCCUCCUAAGGAGAAGACUGGGGGUUCGAGUCCCCUACGGAACG [G18A C29G C49G G63C], which yeast fitness is on record?
Answer: ≤ 0.5

Question: With GUUCCGUUGGCGUAAUGAUAACGCGUUCCCAUCCUAAGGAGAAGACUGCGGGUUGGAGUCCCGUACGGAACG [G18A C27U U28C C31A C55G] as the variant, how does the yeast fitness read?
Answer: ≤ 0.5

Question: Which yeast fitness does the source give for GUUCCGUUGGCGUAAUGAUAACGGGUCUCUCUCCUAAGGAGAAGACUGCGGGUUCGAGUCCCGUACGGAACG [G18A C24G C30U] here?
Answer: ≤ 0.5

Question: Which yeast fitness does the source give for GUUCCGUUGGCGUAAUGAUAACGUGUCUCCCUCCUAAGGAGAAGACUGCGGGUUCGAGUCCCGUACGCAACG [G18A C24U G68C] here?
Answer: 0.538

Question: Which yeast fitness does the source give for GUUCCGUUGGCGUAAUGAUAACGUGUCUCCCUCCUAAGGAGAAGACUCCGGGGUCGAGUCCCGUACGGAACG [G18A C24U G48C U53G] here?
Answer: 0.583

Question: For GUUCCGUUGGCGUAAUGAUAACGCGUCUCCCUCCUAAGGAGAAGACUGCGGGUUCGUGUCCCGUACGGACCG [G18A A57U A70C], which yeast fitness is on record?
Answer: 0.536

Question: For GUUCCGUUGGCGUAAUGAUAACGCGUCUCCCUCCUAAGGAGAAGACUGCGGGUUCGGGUCCCGUACGGUACG [G18A A57G A69U], which yeast fitness is on record?
Answer: ≤ 0.5

Question: For GUUCCGUUGGCGUAAUGAUAAAGCGUCUCCCUCCUAAGGAGAAGACUGCGGGUUCGAGUCACGUGCGGAACG [G18A C22A C61A A65G], which yeast fitness is on record?
Answer: ≤ 0.5

Question: For GUUCCGUUGGCGUAAUGAUAACGCGUCUCCCUCCUAAGGAGAAGACUGCGGGUUCGUGUCCCGUACGGAACG [G18A A57U], which yeast fitness is on record?
Answer: 0.588

Question: Which yeast fitness does the source give for GUUCCGUUGGCGUAAUGAUAACGGGUCUCCCUCCUAAGCAGAAGACUGCGGGUUCGAGUCCCGUACGGAACG [G18A C24G G39C] here?
Answer: ≤ 0.5

Question: Which yeast fitness does the source give for GUUCCGUUGGCGUAAUGAUAACGCGUUCCCAUCCUAAGGAGAAGACUGCGGGUUGGAGUCACGUACGGAACG [G18A C27U U28C C31A C55G C61A] here?
Answer: 0.572

Question: For GUUCCGUUGGCGUAAUGAUAACGCGUCUGCCUCCUAGGGAGAAGACUGCGGGUUCGAGUACGGUACGGAACG [G18A C29G A37G C60A C62G], which yeast fitness is on record?
Answer: 0.728

Question: With GUUCCGUUGGCGUAAUGAUAACGUGUCUCCCUCCUAAGGAGAAGACUGCGGGUUCGAGUCCCGUACGGAACG [G18A C24U] as the variant, how does the yeast fitness read?
Answer: 0.646

Question: For GUUCCGUUGGCGUAAUGAUAACGGGUCUCCCUCCUAAGGAGAAGACUGCGGGUUCGAGUCCCGUACGGAACG [G18A C24G], which yeast fitness is on record?
Answer: 0.666

Question: For GUUCCGUUGGCGUAAUGAUAACGCGUCUCCCUCCUAAGGAGAAGACUGCGGGUUCGAGUCCCGUUCGGUACG [G18A A65U A69U], which yeast fitness is on record?
Answer: 0.718

Question: Which yeast fitness does the source give for GUUCCGUUGGCGUAAUGAUAACGCGUCUACCUUCUAAGGAGAAGACUGCGGGUUCGAGUGCCGUACGGAACG [G18A C29A C33U C60G] here?
Answer: ≤ 0.5

Question: With GUUCCGUUGGCGUAAUGAUAACGCGUCUACCUCCUAAGGAGAAGACUGCGGGUUCGAGUCCCGUACGGAACG [G18A C29A] as the variant, how does the yeast fitness read?
Answer: 0.539

Question: Which yeast fitness does the source give for GUUCCGUUGGCGUAAUGAUAACGGGUCUCCCUCCUAAGGAGAAGACUGAGGGUUCGAGUCCCGUACGGAACG [G18A C24G C49A] here?
Answer: ≤ 0.5

Question: With GUUCCGUUGGCGUAAUGAUAACGUGUCUUCUUCCUAAGCAGAAGACUGCGGGUUCGAGUCCCGUACGGAACG [G18A C24U C29U C31U G39C] as the variant, how does the yeast fitness read?
Answer: ≤ 0.5

Question: With GUUCCGUUGGCGUAAUGAUAACGUGUCUCCCUCCUAAGGAGAAGACUGCGGGUUCGAAUCCCGUACGGAACG [G18A C24U G58A] as the variant, how does the yeast fitness read?
Answer: ≤ 0.5

Question: For GUUCCGUUGGCGUAAUGAUAACGCGUCUGCCUCCUAGGGAGAACACUGCGGGUUCGAGUCCCGUACGGAACG [G18A C29G A37G G44C], which yeast fitness is on record?
Answer: 0.598

Question: With GUUCCGUUGGCGUAAUGAUAACGGGUUUCCCUCCUAAGGAGAAGACUGCGGGUUCGAGUCCUGUACGGACCG [G18A C24G C27U C62U A70C] as the variant, how does the yeast fitness read?
Answer: ≤ 0.5

Question: For GUUCCGUUGGCGUAAUGAUAAGGGGUCUCCCUCCUAAGGAGAAGACUGCAGGUUCGAGUCCCGUACGGCACG [G18A C22G C24G G50A A69C], which yeast fitness is on record?
Answer: ≤ 0.5

Question: With GUUCCGUUGGCGUAAUGAUAACGCGUGUCCCUCCUAAGGAGAAGACUGGGGGUUCGAGUCCGGUAUGGCACG [G18A C27G C49G C62G C66U A69C] as the variant, how does the yeast fitness read?
Answer: ≤ 0.5

Question: Which yeast fitness does the source give for GUUCCGUUGGCGUAAUGAUAAAGCGUCUCCCUCCUAAGGAGAAGAGUGCGGGAUCGAGUCGCGUACGGACCG [G18A C22A C46G U53A C61G A70C] here?
Answer: 0.583

Question: For GUUCCGUUGGCGUAAUGAUAAAGCGUCUCCCUCCUAAGGAGAAGACUGCGGGUUCGAGUCCCGUACGGAACG [G18A C22A], which yeast fitness is on record?
Answer: 0.805

Question: With GUUCCGUUGGCGUAAUGAUAAGGCGUCUCCCUCCUAAGGAGAAGACUGCGGGUUCGAGUCCCGUACGGAACG [G18A C22G] as the variant, how does the yeast fitness read?
Answer: 0.856

Question: For GUUCCGUUGGCGUAAUGAUAACGUGUCUCUCUCUUAAGGAGAAGACUGCGGGUACGAGUCCCGUACGGAACG [G18A C24U C30U C34U U54A], which yeast fitness is on record?
Answer: 0.531

Question: Which yeast fitness does the source give for GUUCCGUUGGCGUAAUGAUAACGCGUUUCCCUCCUAAGGAGAAGACUGCGGGUUCGAGUCCCGUACGGAACG [G18A C27U] here?
Answer: 0.712

Question: For GUUCCGUUGGCGUAAUGAUAACGCGUGUCCCUCCUAAGGAGAAGACUGCGGGUUCGAGUCCCGUACGGAACG [G18A C27G], which yeast fitness is on record?
Answer: ≤ 0.5

Question: For GUUCCGUUGGCGUAAUGAUAACGAGUCUCCAUCCUAAGGAGAAGACUGCGGGUUCGAGUCCCGUACGUAACG [G18A C24A C31A G68U], which yeast fitness is on record?
Answer: ≤ 0.5

Question: Which yeast fitness does the source give for GUUCCGUUGGCGUAAUGAUAAAGCGUCUCCCUCCUAAGGAGAAGACUGCGGGUUCGAGUCACGUGCGGAUCG [G18A C22A C61A A65G A70U] here?
Answer: 0.585

Question: For GUUCCGUUGGCGUAAUGAUAACGCGUCUCCCUCCUAAGGAGAAGACUGCGGGUUCGAGUCCCGUACGGUACG [G18A A69U], which yeast fitness is on record?
Answer: 0.896

Question: Which yeast fitness does the source give for GUUCCGUUGGCGUAAUGAUAACGCGUAUCCCUCCUAAGGAGAAGACUACGGGUUCGAGUCCCGUACGGAACG [G18A C27A G48A] here?
Answer: 0.612

Question: With GUUCCGUUGGCGUAAUGAUAAAGCGUCUCCCUCCUACGGAGAAGACUACGGGUUCGAGUCCCGUACGGAACG [G18A C22A A37C G48A] as the variant, how does the yeast fitness read?
Answer: ≤ 0.5

Question: Which yeast fitness does the source give for GUUCCGUUGGCGUAAUGAUAACGCGUCUCCCUCCUAAGGAGAAGACUGCGGGUUCGAGUCCCGUUCGGAACG [G18A A65U] here?
Answer: 0.729
